ASAP1 GAP inh: blocks human ASAP1-stimulated Arf1 GTP hydrolysis | Q9ULH1 | GDP FP detection | inhibition, % at 16.5 µM | hit rate 0.19% among 360,000 | AID 624377; in the data active = inhibition above about 25%;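 also: 0% = vehicle with enzyme and substrate and 100% = no enzyme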
Target sequence (Q9ULH1 325-724 limits assumed): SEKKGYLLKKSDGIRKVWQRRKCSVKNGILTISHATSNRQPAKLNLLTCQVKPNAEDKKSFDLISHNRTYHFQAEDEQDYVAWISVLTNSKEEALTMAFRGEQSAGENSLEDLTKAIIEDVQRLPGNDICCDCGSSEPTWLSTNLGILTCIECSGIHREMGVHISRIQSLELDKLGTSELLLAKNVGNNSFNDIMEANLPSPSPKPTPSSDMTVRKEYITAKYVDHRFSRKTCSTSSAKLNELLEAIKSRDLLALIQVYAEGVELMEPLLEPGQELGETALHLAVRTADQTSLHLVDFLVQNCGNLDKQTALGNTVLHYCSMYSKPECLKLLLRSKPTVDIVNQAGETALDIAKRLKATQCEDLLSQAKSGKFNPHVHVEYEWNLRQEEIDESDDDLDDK
UHRF1 MBD2 ctr: human UHRF1 methylated DNA binding inhibitors. AID 687016. hit rate 0.75% among 370,000. UHRF1 binding to methylated oligo, TR-FRET. inhibition, % at 4.4 µM; in the data active = inhibition above about 21%;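 also: UHRF1 SRA domain binding a hemimethylated CpG hairpin DNA probe; 0% = median of test compound wells and 100% = reference inhibitor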
LEDGF integ inh: blocks HIV-1 LEDGF/p75-dependent DNA integration | inhibition, % at 3.7 µM | hit rate 0.64% among 370,000 | TR-FRET IN-LEDGF/p75 DNA integration, Eu/Cy5;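 active = inhibition above the screen-wide mean plus 3 SD, cut at about 13% in these data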;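 also: signal is the Cy5 over europium emission ratio at 671 and 618 nm; 0% = plate median of compound wells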
ARFGAP1 inhibitor: rat ARFGAP1 inhibition; Q62848; Arfgap1-stimulated ARF1 GTP hydrolysis, GDP FP detection; inhibition, % at 16.5 µM; hit rate 0.26% among 360,000; AID 651572;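 active = inhibition above a per-plate limit, mean inhibition of low control wells plus 3 SD, cut at about 25% in these data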;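 also: 0% = DMSO wells with enzyme and 100% = wells lacking Arfgap1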
Target sequence (Q62848 1-136 limits assumed): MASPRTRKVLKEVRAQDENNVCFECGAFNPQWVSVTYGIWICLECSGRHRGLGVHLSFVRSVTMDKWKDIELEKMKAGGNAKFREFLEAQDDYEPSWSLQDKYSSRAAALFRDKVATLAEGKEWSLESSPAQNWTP
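material = rat Arfgap1 catalytic domain, aa 1-136 | also added = human ARF1(Δ1-17)-GTP substrate | compound dosing = one concentration, 16.5 µM, DMSO 1.26% | times = GTP hydrolysis reaction 2 h at 25 °C | measured by = FP, GDP Alexa 633 tracer displaced from anti-GDP antibody, 620/688 nm | evaluation = percent inhibition of Arfgap1-stimulated GTP hydrolysis | replication = single well per compound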
MBD2 DNA inh: blocks human MBD2 binding to methylated DNA | TR-FRET, MBD2 binding to methylated oligonucleotide | inhibition, % at 4.4 µM | hit rate 0.31% among 370,000 | AID 686964; in the data active = inhibition above about 13%
TCR-CD3 inh: blocks the human TCR-CD3 interaction; hit rate 0.37% among 360,000; inhibition, % at 9.4 µM; TAMRA-labeled TCR probe fluorescence, biochemical; AID 651800;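 also: recombinant mutant TCR 2C K166C tagged with TAMRA read by polarization; 0% = receptor in buffer alone and 100% = receptor with positive control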
BSA TAMRA ctr: interferes with TAMRA-BSA probe, flagging TCR-CD3 hits; hit rate 10% among 1,200; TAMRA-labeled BSA probe fluorescence counterscreen; shares compounds with TCR-CD3 inh; AID 652035; inhibition, % at 9.4 µM; in the data active = inhibition above about 23%;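 also: 0% = buffer low control and 100% = reference high control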
TCR-CD3 conf: confirmation of human TCR-CD3 interaction inhibitors. TAMRA-labeled TCR probe fluorescence binding assay. hit rate 48% among 1,200. shares compounds with TCR-CD3 inh. AID 652036. inhibition, % at 9.4 µM
Starred values were filed as active, the others as inactive; nt = not tested or not shown. The list is not random: actives were taken first. Their share in the collection is about 2%. Rule as the data show it, unless noted: active = inhibition above about 19%; inactive = the rest.

SMILES | ASAP1 GAP inh | UHRF1 MBD2 ctr | LEDGF integ inh | ARFGAP1 inhibitor | MBD2 DNA inh | TCR-CD3 inh | BSA TAMRA ctr | TCR-CD3 conf
CC(CCc1ccccc1)NC(=O)COC(=O)c1ccc(NC(=O)CC#N)cc1 (stereo not given) | -12 | -3 | -1 | -5 | -6 | 30* | 2 | 3
O=C1C=C(N2CCOCC2)c2cccc3cccc1c23 | -1 | -13 | 0 | 5 | -13 | 79* | 7 | 3
Cc1cc(C)cc(C(=O)OCCN(C)C2CN(Cc3cn(Cc4ccccc4C(F)(F)F)nn3)S(=O)(=O)C2)c1 (stereo not given) | nt | 12 | -3 | nt | 8 | nt | nt | nt
CC(C)C[C@H]1COc2cccc(F)c2S(=O)(=O)N1Cc1cn(CC2CCCCC2)nn1 | nt | 1 | -1 | nt | 5 | nt | nt | nt
CNC(=O)C1CCC(=O)N1Cc1c[nH]c2ccccc12 (stereo not given) | 10 | -2 | 3 | 7 | 0 | 6 | nt | nt
CCN(CC(=O)Nc1ccc(C#N)cc1)CC(=O)Nc1ccc2c(c1)OCCO2 | 19 | 0 | 2 | 2 | -4 | 2 | nt | nt
Cn1cccc1CC(=O)NNC(=S)NC(=O)c1ccccc1Br | -7 | -4 | 6 | 5 | -8 | 28* | -4 | 16
Cc1ccc(Cn2nc3c4cc(F)ccc4n(Cc4ccc(F)cc4)cc-3c2=O)cc1 | -9 | 1 | -3 | 0 | 2 | 2 | nt | nt
COc1ccccc1N(C)S(=O)(=O)c1ccc(C(=O)NNC(=O)c2ccccc2O)cc1 | -13 | 0 | -10 | 1 | -6 | 23* | -1 | 24*
Cc1cc2cc(CNC(=O)c3ccc(S(=O)(=O)N4CCOCC4)cc3)ccc2n1C | 0 | -4 | -1 | 1 | -1 | 48* | 2 | 5
CC(OC(=O)c1ccc(NC(=O)CC#N)cc1)C(=O)Nc1nc(-c2ccccc2)cs1 (stereo not given) | 2 | -1 | 2 | 15 | 0 | 35* | 0 | 12
O=C(CC1C(=O)NCCN1Cc1cccc(F)c1)NCCCCCN1CCOCC1 (stereo not given) | 5 | -1 | 2 | 14 | -3 | 20* | 1 | -1
CCCCCCCCN1C(=O)[C@@H](CC(=O)N2CCC(c3ccccc3)CC2)C[C@@]2(C(=O)OC)C1=C[C@H](C(C)C)O[C@@H]2C1CC1 | nt | 0 | 0 | nt | 0 | nt | nt | nt
CC1=C(O)C(=O)C(c2c(C)cc(C)c(Br)c2C)=C(O)C1=O | -16 | 0 | -1 | -8 | -5 | 23* | 0 | 15
Cc1ccccc1N(CC(=O)Nc1ccc(F)cc1)S(C)(=O)=O | -7 | 2 | 0 | 0 | 0 | 2 | nt | nt
CCOCCOc1cccc(C(=O)NC(c2ccccc2)c2ccccc2)c1 | -2 | -3 | 4 | -1 | 0 | 5 | nt | nt
O=C(NC(=O)c1ccccc1F)OCc1ccc(Cl)cc1Cl | -2 | -1 | 0 | 3 | 0 | 28* | -1 | 3
O=C(NNC(=O)c1c(O)c2ccccc2[nH]c1=O)c1ccccc1Br | -13 | 0 | -2 | 4 | -3 | 27* | -11 | 14
O=C(N/N=C/c1cc(Cl)cc([N+](=O)[O-])c1O)c1cccc(S(=O)(=O)N2CCOCC2)c1 | 2 | -13 | -6 | -2 | -8 | 41* | -15 | 58*
CC(=O)c1cccc(NC(=S)N2CCN(c3ccccn3)CC2)c1 | 2 | -1 | 3 | -1 | -6 | 11 | nt | nt
COc1cc(OC)c2c(c1)C(=O)OC2 | 3 | 0 | -1 | 9 | -2 | 3 | nt | nt
COc1ccccc1/C=N/NC(=O)c1ccc(N(C)S(=O)(=O)c2ccccc2)cc1 | 1 | -2 | 0 | 15 | -4 | 23* | 10 | 10
COc1ccccc1OC(=O)c1ccc2nsnc2c1 | -6 | 1 | -3 | 11 | -2 | 21* | 6 | 4
COC(=O)CCC1NC(=O)C(Cc2c[nH]c3ccccc23)NC(=O)C2CC(=O)OC(C)C(NC(=O)C(C)NC(=O)C3CCCN3C(=O)C3CCCN3C(=O)C(C)NC(C)=O)C(=O)NC(CC(C)C)C(=O)NC(CCCCNC(=O)CCC(C(=O)NC(Cc3ccc(O)cc3)C(=O)O)NC1=O)C(=O)NC(Cc1c[nH]c3ccccc13)C(=O)N1CCCC1C(=O)NC(CO)C(=O)N2 (stereo not given) | nt | -1 | 4 | nt | 1 | nt | nt | nt
O=C(CN1CCN(c2ccccc2)CC1)N1CCc2[nH]c3ccccc3c2C1 | -12 | -7 | -4 | -1 | -8 | 22* | 3 | 1
SMILES | ASAP1 GAP inh | UHRF1 MBD2 ctr | LEDGF integ inh | ARFGAP1 inhibitor | MBD2 DNA inh | TCR-CD3 inh | BSA TAMRA ctr | TCR-CD3 conf
CC(CCc1ccccc1)NC(=S)NC(=O)c1ccco1 (stereo not given) | -6 | 0 | 2 | -14 | -6 | -6 | nt | nt
CS/C(N)=N/N=C/c1cc(Br)cc(Br)c1O | -2 | -4 | 4 | 11 | -5 | 35* | 14 | 36*
CN(Cc1ccccc1)C(=O)OCc1cn(Cc2ccc(F)c(F)c2)nn1 | nt | 2 | -2 | nt | 2 | nt | nt | nt
Cc1ccccc1NS(=O)(=O)c1ccc(C(=O)NCC2(N3CCOCC3)CCCCC2)cc1 | 0 | 3 | 1 | -15 | 1 | 27* | 5 | 7
Cc1ccc(S(=O)(=O)N2[C@@H](c3cccc(Cl)c3)C(C(=O)O)=CC[C@H]2c2cccs2)cc1 | -9 | 1 | 0 | 9 | 2 | 5 | nt | nt
O=C(CNC(=O)c1ccccc1F)NCCc1ccc(Cl)cc1Cl | 4 | 0 | 5 | 6 | -1 | 9 | nt | nt
CC(Sc1ccc(Cl)cc1)C(=O)NNC(=O)c1ccccc1O (stereo not given) | -12 | -1 | -13 | 4 | 1 | 30* | -8 | 19*
C=CCc1cccc2cc(C(=O)NNC(=O)CC#N)c(=O)oc12 | 4 | -2 | -1 | 8 | -1 | 29* | 1 | 15
COc1ccc2c(n1)Sc1nc3ccccc3nc1N2 | -7 | -5 | 4 | -5 | -10 | 48* | -3 | 1
COc1ccccc1N(C)S(=O)(=O)c1ccc(Cl)c(C(=O)NNC(=O)c2ccccc2O)c1 | 11 | -4 | -6 | 12 | -3 | 32* | -10 | 25*
Cc1cc(/C=N/n2c(COc3ccccc3)nc3ccccc3c2=O)c(O)c([N+](=O)[O-])c1 | 16 | -5 | -2 | -5 | -7 | 39* | 35* | 56*
O=[N+]([O-])c1cnccc1-n1nnc2ccccc21 | 1 | 2 | -1 | -5 | 1 | -4 | nt | nt
O=C(N/N=C/c1cc(Br)cc([N+](=O)[O-])c1O)c1ccc(NC(=O)c2ccc(F)cc2)cc1 | 4 | -1 | -2 | -9 | -7 | 58* | -12 | 51*
Cc1c(NC(=O)c2ccco2)cccc1-c1nc2cccnc2s1 | -5 | -1 | 2 | 7 | -5 | 3 | nt | nt
CCCc1cc(-c2n[nH]c(C)c2-c2ccc(C(=O)OCC)o2)c(O)cc1O | 22 | 7 | -1 | 19 | 3 | -2 | nt | nt
CCCCCCn1c(=O)n2n(c1=O)C[C@]1(OC(=O)NCc3ccco3)CN(S(=O)(=O)c3ccc(C)cc3)C[C@]1(O)C2 | 7 | -2 | 2 | 7 | -5 | -7 | nt | nt

Screening data: PubChem, The Scripps Research Institute Molecular Screening Center
